Experimental data from ChEMBL document CHEMBL3853270, “Influence of Birch Bark Triterpenes on Keratinocytes and Fibroblasts from Diabetic and Nondiabetic Donors” (2016).
Activity calls are given as the source filed them. The calls are words filed in the database; no cut-off is given here.

What was measured:
[1] = test system: Keratinocyte; assay: Effect on pro-inflammatory related gene expression in diabetic adult human primary keratinocytes assessed as IL1B mRNA levels at 9.81 uM after 6 hrs by qPCR analysis; format: functional
[2] = test system: Keratinocyte; assay: Effect on pro-inflammatory related gene expression in non-diabetic young human primary keratinocytes assessed as TNF mRNA levels at 9.81 uM after 6 hrs by qPCR analysis; format: functional
[3] = test system: Fibroblast; assay: Effect on pro-inflammatory related gene expression in non-diabetic adult human primary fibroblasts assessed as IL6 mRNA levels at 1.96 uM after 6 hrs by qPCR analysis; format: functional
[4] = test system: Keratinocyte; assay: Effect on ECM related gene expression in non-diabetic young human primary keratinocytes assessed as FBN1 mRNA levels at 1.96 uM after 6 hrs by qPCR analysis; format: functional
Outline: (§1)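 Primary keratinocytes from nondiabetic young and adult and diabetic adult donors; 400 000 cells per sample, 6 h exposure at 1.96 or 9.81 μM. RNA extracted and read on a high-throughput qPCR chip. Results are fold change versus 0.1% DMSO solvent control from 5−7 independent experiments over two donors per group, SD, one-way ANOVA with Bonferroni post-test.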

[5] = target: Transforming protein RhoA (Homo sapiens) (UniProt P61586); assay: Activation of RhoA in human diabetic primary keratinocytes at 10 nM after 3 hrs by immunoblot method
Chain of Transforming protein RhoA (Homo sapiens) (P61586 whole entry): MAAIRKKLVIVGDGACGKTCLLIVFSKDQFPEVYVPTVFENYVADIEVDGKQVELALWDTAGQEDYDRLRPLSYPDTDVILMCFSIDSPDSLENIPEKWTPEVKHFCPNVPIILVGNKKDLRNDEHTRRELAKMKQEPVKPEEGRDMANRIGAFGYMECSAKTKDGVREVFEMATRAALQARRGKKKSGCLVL
Outline: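 Keratinocytes from a diabetic adult donor; incubation 3 h for RhoA, 20 min for Cdc42 and Rac1. Lysates made in glycerol/Tris pH 7.4/NaCl/NP-40/MgCl2/PMSF buffer, spun at 4 °C. Active GTP-bound form pulled down on glutathione-sepharose with GST-Rhotekin (RhoA) or GST-PAK (Cdc42, Rac1) for 1 h at 4 °C. Total and pulled-down protein read by immunoblot with ECL; n = 3.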

[6] = test system: Fibroblast; assay: Effect on growth factor related gene expression in non-diabetic young human primary fibroblasts assessed as GDF15 mRNA levels at 9.81 uM after 6 hrs by qPCR analysis; format: functional
Outline: (§2)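 Primary human dermal fibroblasts (young or adult nondiabetic, adult diabetic donor) were treated for 6 h against a 0.1% DMSO solvent control. RNA from 320 000 cells per sample was measured by Fluidigm Biomark high-throughput qPCR. Values are fold change relative to solvent control, from four independent experiments, with SD. One-way ANOVA with Bonferroni post-test was applied.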

[7] = test system: Keratinocyte; assay: Effect on cellular connection related gene expression in diabetic adult human primary keratinocytes assessed as GJB2 mRNA levels at 9.81 uM after 6 hrs by qPCR analysis; format: functional
[8] = test system: Keratinocyte; assay: Effect on pro-inflammatory related gene expression in diabetic adult human primary keratinocytes assessed as TNF mRNA levels at 9.81 uM after 6 hrs by qPCR analysis; format: functional
[9] = test system: Fibroblast; assay: Effect on antioxidant related gene expression in non-diabetic young human primary fibroblasts assessed as SOD2 mRNA levels at 9.81 uM after 6 hrs by qPCR analysis; format: functional
[10] = test system: Fibroblast; assay: Effect on pro-inflammatory related gene expression in non-diabetic adult human primary fibroblasts assessed as IL1B mRNA levels at 9.81 uM after 6 hrs by qPCR analysis; format: functional
[11] = Upregulation of wound healing activity related soluble ICAM1 protein levels in non-diabetic adult human primary keratinocytes at 1.96 uM after 24 hrs by bead-based suspension array analysis; format: functional; conditions: Keratinocyte
[12] = test system: Keratinocyte; assay: Effect on chemokines related gene expression in non-diabetic young human primary keratinocytes assessed as CXCL10 mRNA levels at 9.81 uM after 6 hrs by qPCR analysis; format: functional
Outline: (§3)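 Primary human keratinocytes (nondiabetic young or adult, diabetic adult donors) were exposed to compound for 6 h, with 0.1% DMSO as solvent control. Total RNA came from 400 000 cells per sample and was assayed on a Fluidigm Biomark high-throughput qPCR chip. Results are fold change vs solvent control, from 2−4 independent experiments on two donors per group, with SD. Groups were compared by one-way ANOVA with Bonferroni post-test.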

[13] = test system: Keratinocyte; assay: Effect on growth factor related gene expression in diabetic adult human primary keratinocytes assessed as GDF15 mRNA levels at 1.96 uM after 6 hrs by qPCR analysis; format: functional; outline: as §3
[14] = test system: Fibroblast; assay: Effect on pro-inflammatory related gene expression in non-diabetic adult human primary fibroblasts assessed as IL6 mRNA levels at 9.81 uM after 6 hrs by qPCR analysis; format: functional
[15] = test system: Keratinocyte; assay: Effect on antiinflammatory related gene expression in diabetic adult human primary keratinocytes assessed as NFKBIA mRNA levels at 1.96 uM after 6 hrs by qPCR analysis; format: functional; outline: as §1
[16] = Effect on wound healing activity in non-diabetic adult human primary fibroblasts assessed as upregulation of RANTES protein levels at 1.96 uM after 24 hrs by bead-based suspension array analysis; format: functional; conditions: Fibroblast
[17] = test system: Fibroblast; assay: Effect on pro-inflammatory related gene expression in non-diabetic young human primary fibroblasts assessed as IL1B mRNA levels at 1.96 uM after 6 hrs by qPCR analysis; format: functional
[18] = test system: Keratinocyte; assay: Effect on pro-inflammatory related gene expression in non-diabetic young human primary keratinocytes assessed as IL6 mRNA levels at 9.81 uM after 6 hrs by qPCR analysis; format: functional
[19] = test system: Fibroblast; assay: Effect on chemokines related gene expression in diabetic adult human primary fibroblasts assessed as IL8 mRNA levels at 1.96 uM after 6 hrs by qPCR analysis; format: functional
[20] = test system: Fibroblast; assay: Effect on chemokines related gene expression in non-diabetic adult human primary fibroblasts assessed as CCL2 mRNA levels at 9.81 uM after 6 hrs by qPCR analysis; format: functional
[21] = test system: Keratinocyte; assay: Effect on growth factor related gene expression in diabetic adult human primary keratinocytes assessed as PDGFB mRNA levels at 1.96 uM after 6 hrs by qPCR analysis; format: functional; outline: as §3
[22] = test system: Keratinocyte; assay: Effect on cellular connection related gene expression in non-diabetic young human primary keratinocytes assessed as GJB2 mRNA levels at 9.81 uM after 6 hrs by qPCR analysis; format: functional
[23] = Effect on wound healing activity in non-diabetic adult human primary fibroblasts assessed as upregulation of soluble TNFR1 protein levels at 1.96 uM after 24 hrs by bead-based suspension array analysis; format: functional; conditions: Fibroblast
[24] = test system: Keratinocyte; assay: Effect on chemokines related gene expression in non-diabetic adult human primary keratinocytes assessed as IL8 mRNA levels at 1.96 uM after 6 hrs by qPCR analysis; format: functional
[25] = test system: Keratinocyte; assay: Effect on pro-inflammatory related gene expression in non-diabetic young human primary keratinocytes assessed as IL1B mRNA levels at 9.81 uM after 6 hrs by qPCR analysis; format: functional
[26] = test system: Keratinocyte; assay: Effect on growth factor related gene expression in non-diabetic adult human primary keratinocytes assessed as VEGFA mRNA levels at 1.96 uM after 6 hrs by qPCR analysis; format: functional; outline: as §3
[27] = test system: Fibroblast; assay: Effect on chemokines related gene expression in non-diabetic young human primary fibroblasts assessed as IL8 mRNA levels at 1.96 uM after 6 hrs by qPCR analysis; format: functional; outline: as §2
[28] = test system: Fibroblast; assay: Effect on transcription factor related gene expression in diabetic adult human primary fibroblasts assessed as JUN mRNA levels at 9.81 uM after 6 hrs by qPCR analysis; format: functional

## C=C(C)[C@@H]1CC[C@]2(CO)CC[C@]3(C)[C@H](CC[C@@H]4[C@@]5(C)CC[C@H](O)C(C)(C)[C@@H]5CC[C@]43C)[C@@H]12 [BETULIN]
[1]
  fold change (FC): 1
[2]
  fold change (FC): 6
[3]
  fold change (FC): 278
[4]
  fold change (FC): 1.8
[5]
  Activity: Active
[6]
  fold change (FC): 5.1
[7]
  fold change (FC): 0.9
[8]
  fold change (FC): 13
[9]
  fold change (FC): 2.2
[10]
  fold change (FC): 214
[11]
  Activity: Active
[12]
  fold change (FC): 1.7
[13]
  fold change (FC): 1.4
[14]
  fold change (FC): 246
[15]
  fold change (FC): 1.2
[16]
  Activity: Active
[17]
  fold change (FC): 3.3
[18]
  fold change (FC): 6
[19]
  fold change (FC): 10.8
[20]
  fold change (FC): 197
[21]
  fold change (FC): 1
[22]
  fold change (FC): 0.8
[23]
  Activity: Active
[24]
  fold change (FC): 24.2
[25]
  fold change (FC): 0.9
[26]
  fold change (FC): 1.3
[27]
  fold change (FC): 23.5
[28]
  fold change (FC): 1.2
